# Source: PubChem
# Hits are enriched below; roughly 0.72% of the tested compounds scored in any of these assays.
# hIAP block: blocks human intestinal alkaline phosphatase. 0.12% of 330,000 active. inhibition, % at 10 µM. P09923. AID 2544. purified IAP, CDP-Star luminescence, 30 min;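 active = inhibition reaching a set limit with compound at 10 µM in the primary screen, cut at about 35% in these data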;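 note: plate controls were DMSO wells with enzyme for no effect and no-enzyme buffer wells for full effect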
# Target sequence (P09923 whole entry, looked up): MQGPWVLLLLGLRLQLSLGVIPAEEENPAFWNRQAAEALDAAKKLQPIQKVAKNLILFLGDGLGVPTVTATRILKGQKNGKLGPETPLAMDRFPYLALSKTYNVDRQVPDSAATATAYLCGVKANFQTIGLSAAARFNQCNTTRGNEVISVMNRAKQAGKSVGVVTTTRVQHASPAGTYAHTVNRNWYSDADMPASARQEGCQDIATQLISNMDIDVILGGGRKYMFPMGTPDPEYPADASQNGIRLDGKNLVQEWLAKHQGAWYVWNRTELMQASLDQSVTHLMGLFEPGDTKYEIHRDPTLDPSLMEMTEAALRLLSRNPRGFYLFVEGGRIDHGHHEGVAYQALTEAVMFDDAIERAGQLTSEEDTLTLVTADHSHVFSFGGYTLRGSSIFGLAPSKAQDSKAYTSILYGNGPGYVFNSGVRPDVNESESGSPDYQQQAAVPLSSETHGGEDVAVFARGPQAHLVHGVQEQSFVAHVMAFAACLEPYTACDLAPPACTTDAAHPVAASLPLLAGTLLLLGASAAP
# mIAP block: mouse IAP inhibition; purified mouse IAP, CDP-Star luminescence, 30 min; inhibition, % at 10 µM; 0.2% of 330,000 active; AID 2806;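 active = inhibition of at least 40% at 10 µM in the primary screen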;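 note: plate controls were DMSO with enzyme for no effect and no enzyme wells for full effect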
# bIAP inhibitor: intestinal alkaline phosphatase (bovine) inhibition. AID 1019. inhibition, % at 20 µM. 190,000 tested, under 10 active. purified bovine IAP, CDP-star luminescence, 30 min;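 active = over 50% inhibition of intestinal alkaline phosphatase at 20 µM in the single-dose screen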
#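 System: Purified bovine intestinal alkaline phosphatase (IAP) enzyme | Input: IAP diluted 1/65,000,000 in the well | Also added: CDP-star chemiluminescent phosphatase substrate, 30 µM final | Dosing: 20 µM single dose | Times: Enzyme reaction for 30 min at room temperature | Detection: Luminescence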
# hIAP act: increases human intestinal alkaline phosphatase activity | P09923 | purified human IAP, CDP-Star luminescence, 30 min; stronger effect = higher value; 1 = vehicle-only enzyme, 0 = enzyme-free background | activation factor at 10 µM | 0.16% of 330,000 active;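 active = activation factor of the enzyme at least 2-fold when tested at 20 µM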
# mIAP activ: mouse IAP activation | muIAP, CDP-Star luminescence, 30 min; stronger effect = higher value; 1 = vehicle-only enzyme signal, 0 = enzyme-free wells | activation factor at 10 µM | 0.24% of 330,000 active;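 active = activation factor of at least 2 at 20 µM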
#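 Assay system: mouse IAP enzyme; Reagent: CDP-Star chemiluminescent phosphatase substrate; Compound: DMSO-dissolved test compounds; Incubation: 30 min, room temperature; Technique: luminescence from enzymatic CDP-Star hydrolysis; Controls: DMSO-only wells and no-enzyme negative control.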
# bIAP act: increases bovine intestinal alkaline phosphatase activity; purified bovine IAP, CDP-star luminescence, 30 min; stronger effect = higher value; fold of DMSO-control signal, blank-subtracted; activation factor at 20 µM; 0.17% of 200,000 active;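 active = activation factor of 2 or more at 20 µM, a signal rise over negative controls twice the positive control's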
# mIAP inh conf: mouse IAP inhibition confirmation. inhibition, % at 10 µM. shares compounds with mIAP block. AID 434971. purified mouse IAP, CDP-Star luminescence, 30 min. 4.7% of 11,000 active;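 active = inhibition of at least 40% at 10 µM in either of the two replicates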;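 note: plate controls were DMSO wells with enzyme for no effect and buffer wells lacking enzyme for full effect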
# * marks the source's active call; other numbers are inactive results; i = inactive; / = not tested or not shown.
SMILES,hIAP block,mIAP block,bIAP inhibitor,hIAP act,mIAP activ,bIAP act,mIAP inh conf
COC(=O)/C=C1\S/C(=N/NC(=O)c2ccccc2)NC1=O,-29.8,15.5,-24.3,1.3,0.845,1.2,/
CNC(=O)Nc1cccc(C(F)(F)F)c1,6.4,9.3,5.9,0.936,0.907,0.9,/
O=C(N/N=C\c1cc2c(cc1Cl)OCO2)c1cccs1,23.2,3.6,/,0.768,0.964,/,/
O=C(O)c1ccccc1C(=O)NCCCn1ccnc1,-42.3,-12.9,/,1.42,1.13,/,/
CC(C)=CCc1c(O)c(CC=C(C)C)c2c(c1O)-c1cc(O)c(O)cc1CC2,0.1,61.8*,/,0.999,0.382,/,60.5*
O=c1oc2cc(O)ccc2s1,-11.1,47.6*,/,1.11,0.524,/,71.5*
COc1cc(C=C2C(=O)c3ccccc3C2=O)ccc1O,31.6,27.0,/,0.684,0.73,/,/
N=C1S/C(=C\c2ccco2)C(=O)N1c1ccc2c(c1)OCO2,5.0,52.1*,-6.1,0.95,0.479,1.1,77.5*
Cc1cc(C)n(CCCN2CCC(C(=O)Nc3cccc(-c4cccc(F)c4)c3)CC2)n1,-0.1,-249.7,/,1,3.5*,/,-201.5
COC(=O)c1ccccc1NC(=O)NCCc1ccccc1OC,-2.3,1.4,-2.8,1.02,0.986,1,/
N#CCC(=O)NNC(=S)NC(=O)C(c1ccccc1)c1ccccc1,-53.0,9.5,-64.3,1.53,0.905,1.6,/
Cc1cc(C)n(-c2ccc(NC(=O)C3CCCCN3C(=O)c3cc(C)oc3C)cc2)n1 (stereo unspecified),-47.0,-4.8,/,1.47,1.05,/,/
Cc1cc(-c2ccccc2)n(-c2ccccc2)n1,-21.0,72.5*,/,1.21,0.275,/,85.4*
Cc1cc(C)cc(NC(=O)Nc2ccccc2N2CCCCC2)c1,-12.2,-226.6,/,1.12,3.27*,/,-112.4
COc1cccc(C(=O)Nc2cccc3ccccc23)c1,14.5,1.3,/,0.855,0.987,/,/
Cc1ccc(NC(=O)CSc2nnc(-c3ccco3)c(-c3ccco3)n2)cc1,9.5,64.2*,1.7,0.905,0.358,1,59.8*
COC(=O)/C=C1\SC(N2CCOCC2)=C(c2ccc(OC)cc2)C1=O,13.3,10.2,2.3,0.867,0.898,1,/
O=c1c2c(O)cc(O)cc2oc2c(O)ccc(O[C@H]3O[C@@H](CO)[C@H](O)[C@@H](O)[C@@H]3O)c12,0.1,9.5,/,0.999,0.905,/,/
CC(NC(=O)Nc1ccc(Cl)cc1)c1ccccc1 (stereo unspecified),12.0,-228.4,/,0.88,3.28*,/,-110.7
COC(=O)C(Cc1ccccc1)NC(=O)CCNC(=O)c1ccco1 (stereo unspecified),-23.5,-8.7,/,1.24,1.09,/,/
Cc1ccccc1NC(=S)NC(NC(=O)c1ccccc1C)C(Cl)(Cl)Cl (stereo unspecified),-31.4,-104.6,4.1,1.31,2.05*,1,-107.3
Cc1cc(C(F)(F)F)n(-c2ccc(N)cc2)n1,-1.4,1.1,-7.3,1.01,0.989,1.1,/
CSCCC(NC(=O)c1ccccc1Cl)C(=O)NNC(=O)c1csc(N2CCOCC2)n1 (stereo unspecified),-81.2,-2.4,/,1.81,1.02,/,/
O=C(N/N=C/c1ccco1)c1cc(-c2ccc(Br)s2)[nH]n1,1.6,16.4,/,0.984,0.836,/,/
O=C(NC1CCCCCC1)C1CCCN(c2ncccn2)C1 (stereo unspecified),1.1,-10.9,/,0.989,1.11,/,/
SMILES,hIAP block,mIAP block,bIAP inhibitor,hIAP act,mIAP activ,bIAP act,mIAP inh conf
CCN(CCNC(=O)C1CCN(Cc2nc(-c3ccc(Cl)cc3)oc2C)CC1)c1ccccc1,13.3,-35.4,-59.6,0.867,1.35,1.6,/
C[C@H](CO)N1C[C@H](C)[C@@H](CN(C)S(=O)(=O)c2ccccc2)Oc2c(NC(=O)CCC(F)(F)F)cccc2C1=O,2.2,8.2,/,0.978,0.918,/,/
N#CC1=C(N)n2c(s/c(=C\c3ccco3)c2=O)=C(C#N)C1c1ccco1 (stereo unspecified),12.6,67.7*,5.7,0.874,0.323,0.9,88.4*
O=C(CCCN1C(=O)/C(=C/c2cccs2)SC1=S)Nc1ccc(O)c(C(=O)O)c1,/,/,4.4,/,/,1,/
NS(=O)(=O)c1ccc(CNC(=O)/C=C/c2ccco2)cc1,1.7,45.9*,/,0.983,0.541,/,49.6*
O=C(Nc1ccccc1)Nc1cc(Cl)cc(Cl)c1,-19.4,-383.6,12.5,1.19,4.84*,0.9,-240.7
CC(=C\c1ccco1)/C=C1/SC(=S)N(CC(=O)O)C1=O,8.8,50.9*,/,0.912,0.491,/,50.1*
Cn1cnnc1SCC(=O)Nc1sc2c(c1C(N)=O)CCC2,14.4,57.2*,1.4,0.856,0.428,1,54.0*
COc1cccc(NC(=O)C2CCN(Cc3cnn(-c4ccccc4)c3-n3cccc3)CC2)c1,-0.2,-180.0,-298.7,1,2.8*,4*,-100.8
O=C(CN1C(=O)/C(=C/c2ccco2)SC1=S)Nc1ccc(O)c(C(=O)O)c1,-22.6,74.6*,/,1.23,0.254,/,75.8*
CN(C(=O)CC1C(=O)NCCN1Cc1ccc(F)c(F)c1)C1CCCCC1 (stereo unspecified),-27.9,-2.7,/,1.28,1.03,/,/
CCCNC(=O)c1ccc2c(=O)n(Cc3ccco3)c(=S)[nH]c2c1,2.8,63.7*,-0.4,0.972,0.363,1,66.4*
Cc1ccc(NC(=S)NC(NC(=O)c2ccccc2C)C(Cl)(Cl)Cl)c(C)c1 (stereo unspecified),-15.5,-211.5,-4.9,1.16,3.12*,1,-211.1
C(=Nc1cccc2c(N=Cc3ccco3)cccc12)c1ccco1,5.2,48.0*,-10.9,0.948,0.52,1.1,40.8*
Nc1c(C(=O)N/N=C/c2cccnc2)oc2nc(-c3ccco3)cc(-c3ccco3)c12,11.1,49.0*,/,0.889,0.51,/,41.2*
Cc1cc(Cn2nc(-c3ccccc3)cc2C(=O)NCc2cccc(Br)c2)on1,-10.1,-299.4,/,1.1,3.99*,/,-229.5
N#CC(C#N)=C(N)/C(C#N)=C/c1cc(O)c(O)c(O)c1,3.2,70.5*,/,0.968,0.295,/,65.6*
O=C(Nc1cccc(S(=O)(=O)N2CCCCC2)c1)Nc1ccc(Cl)cc1Cl,12.9,-441.4,-5.5,0.871,5.41*,1.1,-340.6
COc1ccc(O)c(N)c1,26.5,40.8*,-11.4,0.735,0.592,1.1,48.0*
O=C(NCCCc1ccccc1)Nc1ccccc1,-1.0,-34.9,1.8,1.01,1.35,1,/
